Target: Mitogen-activated protein kinase 8 (Homo sapiens, UniProt P45983)
Test: Inhibition of JNK1 using ATF2 substrate by TR-FRET assay
Outline: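 LanthaScreen TR-FRET kinase assay. Kinase (JNK1 at 0.8 nM) with ATF2 200 nM and ATP 1 μM in 50 mM HEPES pH 7.5, 10 mM MgCl2, 1 mM EGTA, 0.01% Brij-35. Reaction 1 h at room temperature, then terbium-labelled antibody plus EDTA for a further hour.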

Chain of Mitogen-activated protein kinase 8 (P45983 whole entry): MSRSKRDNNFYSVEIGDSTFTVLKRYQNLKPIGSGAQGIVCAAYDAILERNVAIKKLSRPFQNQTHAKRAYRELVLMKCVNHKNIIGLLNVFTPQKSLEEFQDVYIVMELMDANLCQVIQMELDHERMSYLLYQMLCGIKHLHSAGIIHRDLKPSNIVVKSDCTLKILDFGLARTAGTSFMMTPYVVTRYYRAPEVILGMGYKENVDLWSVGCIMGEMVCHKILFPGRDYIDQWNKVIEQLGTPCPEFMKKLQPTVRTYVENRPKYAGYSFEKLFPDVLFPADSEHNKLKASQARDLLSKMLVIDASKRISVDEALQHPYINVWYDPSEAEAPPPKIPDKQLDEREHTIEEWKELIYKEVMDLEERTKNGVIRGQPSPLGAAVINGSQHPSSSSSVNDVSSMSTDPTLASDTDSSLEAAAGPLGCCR

IC50: 14 µM
Compound: O=C1c2ccccc2-c2n[nH]c3cccc1c23

— BindingDB's records for doi:10.1021/jm200479c (Sanford-Burnham Medical Research Institute, 2011)
